High-throughput results (PubChem)
Ba/F3 V617F tox = loss of viability in JAK2V617F-driven Ba/F3 cells; Ba/F3 EpoR-JAK2V617F viability, ATP luminescence; inhibition, % at 5.6 µM; 1.1% of 220,000 active; AID 1446;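 active means inhibition above the campaign mean plus 3 SD over all tested compounds, cut at about 24% in these data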;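 further: cytokine-independent growth of Ba/F3 cells driven by EpoR plus mutant JAK2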
b-catenin transl = beta-catenin nuclear translocation modulation | HeLa beta-catenin nuclear translocation, immunofluorescence imaging | nuclear translocation activity, % at 5 µM | 0.3% of 190,000 active | AID 1665;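 active means nuclear translocation activity above 50% at 5 µM, with a well cell count of 50 or more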;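 further: per-cell ratio of nuclear to cytoplasmic median beta-catenin stain intensity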
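Test system: human HeLa cell line; Doses: 5 µM primary, 0.02–20 µM confirmation; Incubation: 24 h compound exposure, 37°C; Detection: beta-catenin immunofluorescence imaging with DAPI; Read-out: beta-catenin nuclear/cytoplasmic ratio, % activation.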
BaF3 tox = reduces parental Ba/F3 cell viability, JAK2V617F counter-screen. 1.1% of 220,000 active. inhibition, % at 5.6 µM. CellTiter-Glo ATP luminescence. AID 1486;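 active means inhibition above a per-campaign cutoff, the mean inhibition of all tested compounds plus 3 SD, cut at about 27% in these data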
KLF5 inhibitor = kruppel-like factor 5 inhibition. DLD-1 KLF5 promoter-luciferase reporter, luminescence. inhibition, % at 5 µM. 0.23% of 290,000 active. AID 1700;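 active means inhibition above a per-plate limit of that plate's mean compound inhibition plus 3 SD, cut at about 60% in these data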;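 further: higher means less KLF5 promoter-driven luciferase light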
MT stabilizer = microtubule stabilizers in HeLa cells. HeLa tubulin immunostaining HCS, 24 h; share of cells brighter than vehicle mean+2SD. % tubulin-high responders, % at 10 µM. 0.83% of 200,000 active;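 active means plate Z-score above 3 for both tubulin-high and condensed-nucleus cell shares, with cell loss under 80%, at 10 µM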;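 further: anti alpha tubulin signal scored within the nucleus-defined area of each cell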
IEC-6 cytotox = kills IEC-6 intestinal cells in KLF5 counter-screen. IEC-6 cytotoxicity, luminescence viability. 0.78% of 290,000 active. inhibition, % at 5 µM
IEC-6 cytotox cf = confirmation of cytotoxic compounds in rat IEC-6 intestinal epithelial cells; IEC-6 rat intestinal epithelial viability, luminescence; 63% of 1,900 active; inhibition, % at 5 µM; shares compounds with IEC-6 cytotox
Numbers stand for hits; . = inactive; / = no result shown. Rows were chosen to be rich in hits. Some 2.1% of all compounds tested hit in one or more screens of this group. Unless noted, no stated cut-off is given here; in the data, active means inhibition above about 22%; inactive means the rest.

SMILES	Ba/F3 V617F tox	b-catenin transl	BaF3 tox	KLF5 inhibitor	MT stabilizer	IEC-6 cytotox	IEC-6 cytotox cf
CCN(CC)CCCNC(=S)N1CCN(c2nc3ccccc3n2CC)CC1	/	/	/	.	/	.	/
CCn1cc(CN2CCN(Cc3ccccc3)C(CCO)C2)c2ccccc21 (configuration not stated)	/	/	/	.	/	.	/
Cc1cc2nnc(SCC(=O)NCc3cccs3)n2c2ccccc12	31	.	40	.	42	34	24
O=C(Nc1ccccc1Cl)c1ccc([N+](=O)[O-])o1	/	/	/	.	/	47	.
COc1ccccc1CN1CC(C(=O)N(C)Cc2ccc(C)o2)CCC1=O (configuration not stated)	/	/	/	.	/	.	/
CSc1nnc(NC(=O)c2nc(S(=O)(=O)Cc3cccc(C)c3)ncc2Cl)s1	/	/	/	.	/	45	.
CCOC(=O)c1[nH]c(C)c(/C(O)=C2\C(=O)C(=O)N(CCN3CCOCC3)C2c2cccs2)c1C (configuration not stated)	.	/	.	.	.	25.7	.
Cc1ccc(OCc2cc(C(=O)N3CCC(c4ccccc4Cl)C3)no2)cc1C (configuration not stated)	/	/	/	.	/	.	/
Cc1nn(C)c(C)c1CN(C)C(=O)C1CCC(=O)N(C2CCCCCC2)C1 (configuration not stated)	/	/	/	.	/	.	/
O=C(Nc1ccc(Cl)cn1)c1cccc(F)c1	.	100	.	.	39	23	33
CCc1ccc(CNC(=O)CCC(=O)n2ncc3cc(C)ccc32)cc1	/	/	/	.	/	.	/
O=C(NCCCn1ccnc1)c1cc(-c2ccc3c(c2)OCO3)on1	.	/	.	.	.	.	/
COc1ccc(/C=N/NC(=O)c2cccc(NC(=O)c3ccccc3Cl)c2)c(OC)c1	.	.	.	.	.	.	/
CCc1ccc(OCC(=O)NNC(=S)NC(=O)C2CCCCC2)c(Br)c1	/	/	/	.	/	.	/
COc1ccccc1N1C(N)=NC(N)=NC1(C)C	.	.	.	.	.	.	/
O=C1CN(C(=O)c2cccc(Br)c2)c2ccccc2N1	/	/	/	.	/	38	.
COc1ccccc1C(=O)Nc1ccc2c(c1)nc(CCNC(=O)c1ccccc1)n2C	85.1	.	76.4	.	/	60.1	42.5
COc1ccccc1C(C#N)c1cccc(Cl)n1 (configuration not stated)	/	/	/	.	/	.	/
COc1cc(OC)nc(-n2ncc(Br)c(Br)c2=O)n1	95.6	/	87.2	.	.	55.5	69.8
CCCCOC(=O)c1[nH]c2c(c1C)C(=O)CC(c1cc(OC)c(OC)c(OC)c1)C2 (configuration not stated)	.	.	.	.	.	.	/
CCCC(=O)NC(c1cccs1)c1cc([N+](=O)[O-])c2cccnc2c1O (configuration not stated)	.	/	.	.	.	.	/
O=C(NCCCO)C(=O)Nc1cc2c3c(c1)CCC(=O)N3CCC2	/	/	/	.	/	.	/
O=c1ccn([C@@H]2O[C@H](CO)[C@@H](O)[C@H]2O)c(=O)[nH]1	.	/	.	.	.	.	/
O=C(O)c1ccccc1Nc1cc(Cl)c2nonc2c1[N+](=O)[O-]	/	/	/	.	/	.	/
CC(/C=C/c1ccccc1)=N\NC(=O)c1cc(C)nc2ccccc12	33.3	.	52.2	.	/	39.6	.
SMILES	Ba/F3 V617F tox	b-catenin transl	BaF3 tox	KLF5 inhibitor	MT stabilizer	IEC-6 cytotox	IEC-6 cytotox cf
COc1cc(NC(=O)Cn2c([N+](=O)[O-])cnc2C)c(OC)cc1Cl	/	/	/	.	/	.	/
Cc1cccc(C)c1OCC(=O)NNC(=S)NC(=O)C1CC1	/	/	/	.	/	29	.
COc1ccc(C2CC(=O)c3c(C)nc(N4CCN(Cc5ccccc5)CC4)nc3C2)cc1OC (configuration not stated)	.	.	.	.	.	.	/
CCN1CCN(Cc2nc3c(c(=O)n(C)c(=O)n3C)n2C(C)C(C)=O)CC1 (configuration not stated)	.	.	.	.	.	.	/
CCn1c(Cl)c(C=O)s/c1=N\S(=O)(=O)c1ccccc1	99.0	.	102.8	.	/	95.6	90.7
CCc1nn(C(C)C(=O)N2CCN(c3ccc(OC)cc3)CC2)c(=O)c2cc3occc3n12 (configuration not stated)	/	/	/	.	/	44	24
Cn1c(=O)[nH]c(=O)c2c1nc([N+](=O)[O-])n2Cc1ccccc1	95	.	77	.	/	38	.
Cc1cc(C(=O)Nc2sc3c(c2C#N)CCC3)no1	.	/	.	.	.	.	/
COc1ccc(OC)c(Nc2c3ccccc3nc3ccccc23)c1	/	/	/	.	/	46	.
COc1cc(-c2noc(C)c2C#Cc2ccsc2)cc(OC)c1OC	/	/	/	.	/	83.0	61.4
COC(=O)c1[nH]c2c(c1C)C(=O)CC(c1cccs1)C2 (configuration not stated)	79.0	.	81.8	.	15.7	84.1	50.4
COC(=O)COc1ccc(/C=N/NC(=O)CN(c2ccccc2OC)S(=O)(=O)c2ccccc2)cc1	/	/	/	.	/	49.0	.
COc1ccc(CNC(=O)Cc2ccc(NC(=O)C3=C(C)OCCS3)cc2)cc1	/	/	/	.	/	65.3	43.0
Cc1nc2c(C)cccc2cc1C(=O)N/N=C/c1ccc(C(=O)O)cc1	.	.	.	.	.	.	/
CC(C)(C)c1ccc(Cn2c(=O)cnc3ccccc32)cc1	/	/	/	.	/	24.3	.
COc1ccc(Nc2nc(-c3sc(C)nc3C)cs2)c(OC)c1	/	/	/	.	/	60	40
CC(C)OC(=O)CC1C(=O)NCCN1C(=S)NC(=O)c1ccc(F)cc1 (configuration not stated)	.	.	.	.	.	.	/
CCOC(=O)CSC1=C(C#N)C(c2ccc(C)o2)CC(=O)N1 (configuration not stated)	74	.	79	.	.	83	59
Nc1cc(Cl)ccc1Nc1ccncc1	/	/	/	.	/	.	/
NC(N)=N/N=C/c1ccc(Br)cc1	.	113	34	.	24	26	56
COc1ccccc1C(=O)Nc1ccc2c(c1)nc(CCNC(C)=O)n2C	.	.	.	.	.	.	/
O=C(CCC(=O)N1CCOc2ccccc21)N1CCN(c2ccccc2)CC1	/	/	/	.	/	.	/
COc1ccc(CC(NC(C)=O)C(=O)NC2CCN(c3nnnn3-c3ccccc3)CC2)cc1OC (configuration not stated)	.	.	.	.	.	.	/
COc1ccc(C(NC(C)=O)c2cc(Cl)c3cccnc3c2O)cc1 (configuration not stated)	/	/	/	75.3	/	54.0	56.3
COc1ccc(N2CCN(CCCn3c(=S)[nH]c4ccccc4c3=O)CC2)cc1	/	/	/	.	/	43	.
CCCCn1c2ccccc2c2cc(CC(N)=O)ccc21	.	.	.	.	/	.	/
NC(N)=Nc1ccc(N=C(N)N)cc1	.	.	.	.	/	97.2	97.7
Cc1ccc(C(=O)Cn2c(C(=O)OCCO)cc3ccccc32)cc1	/	/	/	.	/	26	.
CCOc1ccc2nc(NCCCO)[nH]c2c1	.	.	.	.	.	.	/
Cc1cc(NC(=O)CSc2nnc(CNC(=O)c3cccc(C(F)(F)F)c3)o2)no1	/	/	/	.	/	.	/
